Test results taken from ChEMBL document CHEMBL3526120, “Plasma stability-dependent circulation of acyl glucuronide metabolites in humans: how circulating metabolite profiles of muraglitazar and peliglitazar can lead to misleading risk assessment” (Drug Metab Dispos, 2011).

Columns and labels:
[1] = Drug excretion in human urine treated with [14C]muraglitazar at 20 mg, po measured during 0 to 168 hrs; assay type: ADME, organism-based; conditions: in vivo
[2] = Drug excretion in human bile treated with [14C]muraglitazar at 20 mg, po measured during 3 to 8 hrs; assay type: ADME, organism-based; conditions: in vivo
[3] = Chemical stability of compound assessed as aglycon formation rate in 50 mM phosphate buffer at pH 7.4 by HPLC analysis; assay type: physicochemical
Method in brief: (§1)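 Synthetic 1-O-β-acyl glucuronide at 50 μg/mL, incubated at 37°C and pH 7.4. […] used 50 mM sodium phosphate buffer; […] used human plasma buffered with 50 mM phosphate. Samples were taken at 0.25–48 h (3 tubes per time point), frozen at -80 °C and run on HPLC system III. Aglycon formation rate is the mean of rates within the linear range (<3 hr).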

Plasma = assay: Stability in human plasma assessed as aglycon formation rate by HPLC analysis in presence of 50 mM phosphate; assay type: ADME, cell-free; method in brief: as §1
Liver microsome [4] = assay: Drug metabolism in human liver microsomes assessed as glucuronide oxidation rate per mg of protein in presence of NADPH; assay type: ADME
Method in brief: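 Acyl glucuronide (20 μM) was incubated for 15 min with human liver microsomes (2 mg/mL protein) in 50 mM sodium phosphate, with and without 1 mM NADPH. Products were separated on HPLC system II, quantified by UV at 278 nm and identified by LC/MS.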

Homo sapiens [5] = assay: Drug level in human plasma assessed as compound formation treated with [14C]muraglitazar at 20 mg, po administered as single dose measured after 1 hr by HPLC analysis; assay type: ADME, organism-based; conditions: in vivo
Method in brief: (§2)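 Healthy males aged 18–45 (four subjects) fasted at least 8 h, then took a single oral PEG-400 solution (~100 μCi) of [14C]muraglitazar 20 mg or [14C]peliglitazar 10 mg. K2EDTA plasma was taken at 1, 4, 12 and 24 h, acidified to 5% acetic acid and stored at -20 °C. Plasma was pooled across subjects, extracted three times with methanol/acetonitrile (1:3), and fractions from HPLC system II were radiocounted. Concentration came from relative radioactivity distribution, total radioactivity and specific activity.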

[6] = Drug excretion in human urine treated with [14C][…] at […], po measured during 0 to 168 hrs; assay type: ADME, organism-based; conditions: in vivo
[7] = Drug excretion in human bile treated with [14C][…] at […], po measured during 3 to 8 hrs; assay type: ADME, organism-based; conditions: in vivo
Homo sapiens [8] = assay: Drug level in human plasma assessed as compound formation treated with [14C]peliglitazar at 10 mg, po administered as single dose measured after 1 to 24 hrs by HPLC analysis; assay type: ADME, organism-based; conditions: in vivo; method in brief: as §2
Homo sapiens [9] = assay: Drug metabolism in human plasma assessed as peliglitazar-1-O-beta-acyl glucuronide formation at 10 mg, po administered as single dose measured after 1 to 24 hrs by HPLC analysis; assay type: ADME, organism-based; conditions: in vivo
Method in brief: (§3)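 Healthy male volunteers received a single oral [14C] dose (approximately 100 μCi) in PEG-400 after fasting. K2EDTA blood drawn at 1, 4, 12 and 24 h. Plasma acidified to 5% acetic acid, stored at -20°C, pooled across subjects and extracted three times with methanol/acetonitrile (1:3). Radio-HPLC used fraction collection and counting; protein pellets were counted after NaOH digestion.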

Homo sapiens [10] = assay: Drug metabolism in human plasma assessed as acyl isomer formation at 10 mg, po administered as single dose by HPLC analysis; assay type: ADME, organism-based; conditions: in vivo; method in brief: as §3
Liver microsome [11] = assay: Drug metabolism in human liver microsomes assessed as glucuronidation rate per mg of protein at 10 uM after 15 mins by LC-MS/HPLC analysis in presence of 2 mM UDPGA; assay type: ADME; conditions: 0.25 h
Method in brief: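 Human liver microsomes (1 mg/mL protein) with substrate 10 μM final, UDPGA 2 mM, MgCl2 10 mM, Tris 100 mM pH 7.4. Started with substrate at 37°C, stopped after 15 min with one volume acetonitrile, centrifuged. Supernatant analysed by LC/MS; fraction from the 278 nm UV trace as metabolite/(metabolite + parent).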

Hepatocyte = assay: Drug metabolism in human hepatocytes assessed as glucuronidation rate per 10^6 cells at 5 uM after 1 hr by LC-MS/HPLC analysis in Krebs-Henseleit buffer
[12] = Drug excretion in human urine at 20 mg, po measured during 0 to 168 hrs; assay type: ADME, organism-based; conditions: read-out: Drug excretion
[13] = Drug excretion in human bile at 20 mg, po measured during 3 to 8 hrs; assay type: ADME, organism-based; conditions: read-out: Drug excretion
Homo sapiens [14] = assay: Drug metabolism in human plasma assessed as muraglitazar-1-O-beta-acyl glucuronide formation at 20 mg, po administered as single dose after 1 hr by HPLC analysis; assay type: ADME, organism-based; conditions: in vivo; method in brief: as §3
Homo sapiens [15] = assay: Drug metabolism in human plasma assessed as muraglitazar-1-O-beta-acyl glucuronide formation at 20 mg, po administered as single dose measured after 4 to 24 hrs by HPLC analysis; assay type: ADME, organism-based; conditions: in vivo; method in brief: as §3
Homo sapiens [16] = assay: Drug metabolism in human plasma assessed as acyl isomer formation at 20 mg, po administered as single dose by HPLC analysis; assay type: ADME, organism-based; conditions: in vivo; method in brief: as §3

Drug metabolism [3] [ug/ml.hr] | Drug metabolism (Plasma) [ug/ml.hr] | Drug metabolism (Liver microsome [4]) [pmol/min] | SMILES | Drug metabolism (Liver microsome [11]) [pmol/min] | Drug metabolism (Hepatocyte) [pmol/min] | dose excreted [12] [%] | dose excreted [13] [%] | further results
3.5 | 16.7 | 22 | COc1ccc(OC(=O)N(CC(=O)O[C@@H]2O[C@H](C(=O)O)[C@@H](O)[C@H](O)[C@H]2O)Cc2ccc(OCCc3nc(-c4ccccc4)oc3C)cc2)cc1 |  |  |  |  | Drug excretion [1]: 0.81%; Drug excretion [2]: 15%; Drug metabolism (Homo sapiens [5]): metabolite_detected
0.5 | 5.9 | 24 | COc1ccc(OC(=O)N(CC(=O)O[C@@H]2O[C@H](C(=O)O)[C@@H](O)[C@H](O)[C@H]2O)[C@@H](C)c2ccc(OCCc3nc(-c4ccccc4)oc3C)cc2)cc1 |  |  |  |  | Drug excretion [6]: 0.24%; Drug excretion [7]: 16%; Drug metabolism (Homo sapiens [8]): metabolite_detected
 |  |  | COc1ccc(OC(=O)N(CC(=O)O)[14C@@H](C)c2ccc(O[14CH2]Cc3nc(-c4ccccc4)oc3C)cc2)cc1 | 32 | 49 |  |  | Drug metabolism (Homo sapiens [9]): metabolite_detected; Drug metabolism (Homo sapiens [10]): metabolite_not_detected
 |  |  | COc1ccc(OC(=O)N(CC(=O)O)[C@@H](C)c2ccc(OCCc3nc(-c4ccccc4)oc3C)cc2)cc1 [PELIGLITAZAR] |  |  | 1.24 | 24.4 | 
 |  |  | COc1ccc(OC(=O)N(CC(=O)O)C[14c]2[14cH][14cH][14c](OCCc3nc(-c4ccccc4)oc3C)[14cH][14cH]2)cc1 | 33 | 60 |  |  | Drug metabolism (Homo sapiens [14]): metabolite_detected; Drug metabolism (Homo sapiens [15]): metabolite_not_detected; Drug metabolism (Homo sapiens [16]): metabolite_not_detected
 |  |  | COc1ccc(OC(=O)N(CC(=O)O)Cc2ccc(OCCc3nc(-c4ccccc4)oc3C)cc2)cc1 [MURAGLITAZAR] |  |  | 2.13 | 39.9 | 
